≈ marks a conversion by molar mass, not a printed value. Calls of active or inactive are those of the source. The rule behind the calls is not given here.
Columns and labels:
MRC5 [1] = assay: Antiinflammatory activity against IFN-gamma-stimulated human MRC5 cells assessed as reduction of TNF-alpha mRNA level at 20 uM incubated for 3 hrs by RT-PCR analysis relative to control; format: functional; set-up: scale not given: the % may be the effect or the level left
In short: (§1)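 MRC-5 cells cultured in DMEM with 10% FBS at 37 °C, 5% CO2, then stimulated with or without 20 ng/mL IFN-γ in presence or absence of test agent for 3 h. Competitive RT-PCR; targets amplified 25 cycles (annealing 57 °C). Band densitometry expressed relative to β-actin mRNA. Mean ± SD.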

[2] = Toxicity in mouse at 0.01 to 0.5 mg/kg assessed as death; format: organism-based; settings: in vivo
[3] = system: Mycobacterium tuberculosis; assay: Antitubercular activity against Mycobacterium tuberculosis H37Rv P887 incubated for 1 to 9 days by inverted microscopic analysis; format: functional
In short: (§2)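 Bacteria immobilised in 0.5% agarose within microfluidic channels of a 96-well chip. Compound (0–632 μM; rifampicin 0–19.4 μM) supplied in Middlebrook 7H9 with 10% OADC and allowed to diffuse in. Incubated at 37 °C; channel boundary imaged by inverted microscopy (40×) at 1, 3, 5, 7 and 9 days. MIC90 taken as lowest concentration giving 90% growth inhibition. Triplicate.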

[4] = Cytotoxicity against human HaCaT cells assessed as cell survival rate at 158 uM after 24 hrs by MTT assay; format: cell-based; settings: read-out: Survival
In short: (§3)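 Cells treated for 24 h with test agent (0–400 μM) or rifampicin (0–16 μM), then MTT assay. Survival taken as A570 of treated cells over A570 of untreated cells, as a percentage. Average of triplicates from three independent experiments.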

[5] = Toxicity in mouse at 0.01 to 0.5 mg/kg assessed as breathing; format: organism-based; settings: in vivo
MRC5 [6] = assay: Antiinflammatory activity against IFN-gamma-stimulated human MRC5 cells assessed as reduction of TNF-alpha production at 5 uM after 24 hrs by ELISA relative to control; format: functional; set-up: scale not given: the % may be the effect or the level left
In short: (§4)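 MRC-5 cells stimulated with IFN-γ and exposed to test agent for 24 h. TNF-α and IL-12 in culture media measured by sandwich ELISA: capture antibody coated overnight at 4 °C, blocking 1 h, sample 2 h at RT, detection antibody 1 h, TMB substrate, stopped with 1 N H2SO4, OD 450 nm. Mean ± SD of at least three independent experiments.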

MRC5 [7] = assay: Antiinflammatory activity against IFN-gamma-stimulated human MRC5 cells assessed as reduction of IL-6 mRNA level at 20 uM incubated for 3 hrs by RT-PCR analysis relative to control; format: functional; set-up: scale not given: the % may be the effect or the level left; in short: as §1
MRC5 [8] = assay: Antiinflammatory activity against IFN-gamma-stimulated human MRC5 cells assessed as reduction of MMP-1 mRNA level at 20 uM incubated for 3 hrs by RT-PCR analysis relative to control; format: functional; set-up: scale not given: the % may be the effect or the level left; in short: as §1
[9] = molecular target: Mitogen-activated protein kinase; ERK1/ERK2 (Homo sapiens) (UniProt P27361+P28482); assay: Downregulation of ERK1/2 phosphorylation in IFN-gamma-induced human MRC5 cells at 20 uM pretreated for 1 hr followed by IFN-gamma stimulation for 3 hrs by Western blot analysis; format: cell-based
In short: (§5)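 MRC-5 cells pretreated with 20 μM agent for 1 h, then 20 ng/mL IFN-γ for 3 h. Cytoplasmic lysates prepared; 20 μg protein run on 10% SDS-PAGE and transferred to PVDF. Membranes blocked in 5% BSA/TBST and probed overnight at 4 °C with phospho-specific and total MAPK antibodies. β-Actin used as loading control.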

[10] = Toxicity in mouse at 0.01 to 0.5 mg/kg assessed as change in BUN level; format: organism-based; settings: in vivo
In short: (§6)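 BALB/c mice, 3 per group, given 0.01, 0.1 or 0.5 mg/kg ip; LPS 10 mg/kg ip 1 h later. Sacrificed at 12 h. Serum AST, ALT and BUN measured on an automated clinical analyser. Mean ± SD.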

MRC5 [11] = assay: Antiinflammatory activity against IFN-gamma-stimulated human MRC5 cells assessed as reduction of IL-12 production at 10 uM after 24 hrs by ELISA relative to control; format: functional; set-up: scale not given: the % may be the effect or the level left; in short: as §4
[12] = Cytotoxicity against human MRC5 cells assessed as cell survival rate at 158 uM after 24 hrs by MTT assay; format: cell-based; settings: read-out: Survival; in short: as §3
[13] = Toxicity in mouse at 0.01 to 0.5 mg/kg assessed as irritability; format: organism-based; settings: in vivo
[14] = Cytotoxicity against human HaCaT cells assessed as cell survival rate at 316 uM after 24 hrs by MTT assay; format: cell-based; settings: read-out: Survival; in short: as §3
[15] = molecular target: T1, MAP kinase p38 (Homo sapiens) (UniProt O15264+Q15759+Q16539+P53778); assay: Binding affinity to human C-terminally His-tagged p38 expressed in Escherichia coli BL21 by fluorescence quenching based spectrofluorometric analysis
In short: (§7)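 C-terminally His6-tagged ERK1 or p38 MAPK expressed in E. coli and purified. Protein at 10 μM in 50 mM sodium phosphate, 100 mM NaCl, pH 8.0, titrated with ligand to 1:10 protein:ligand. Excitation 290 nm, emission 290–500 nm. Binding constant K derived from fluorescence quenching.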

Mus musculus [16] = assay: Antiinflammatory activity against LPS-induced BALB/c mouse lung inflammation model assessed as lowering of IL-1beta level at 0.01 to 0.5 mg/kg, ip administered for 1 hr followed by LPS stimulation for 12 hrs relative to vehicle-treated control; format: functional, organism-based
In short: (§8)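 Female BALB/c mice, 6 weeks old, acclimatised 1 week; 6 groups of 3. Test agent (0.01, 0.1 or 0.5 mg/kg) given ip; 1 h later LPS 10 mg/kg ip in PBS. Sacrifice at 12 h. Whole lungs homogenised in NP-40 lysis buffer at 4 °C and centrifuged. Cytokines in supernatant measured by ELISA (OD 450 nm).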

[17] = molecular target: Mitogen-activated protein kinase 3 (Homo sapiens) (UniProt P27361); assay: Binding affinity to human ERK1 expressed in Escherichia coli BL21 by fluorescence quenching based spectrofluorometric analysis; in short: as §7
[18] = system: Mycobacterium tuberculosis; assay: Antitubercular activity against MDR Mycobacterium tuberculosis X23 incubated for 1 to 9 days by inverted microscopic analysis; format: functional
[19] = Toxicity in mouse at 0.01 to 0.5 mg/kg assessed as twisting; format: organism-based; settings: in vivo
Mus musculus [20] = assay: Antiinflammatory activity against LPS-induced BALB/c mouse lung inflammation model assessed as lowering of IL-12 level at 0.01 to 0.5 mg/kg, ip administered for 1 hr followed by LPS stimulation for 12 hrs relative to vehicle-treated control; format: functional, organism-based; in short: as §8
[21] = Toxicity in mouse at 0.01 to 0.5 mg/kg assessed as weight loss; format: organism-based; settings: in vivo
MRC5 [22] = assay: Antiinflammatory activity against IFN-gamma-stimulated human MRC5 cells assessed as reduction of IL-12 mRNA level at 20 uM incubated for 3 hrs by RT-PCR analysis relative to control; format: functional; set-up: scale not given: the % may be the effect or the level left; in short: as §1
[23] = Toxicity in mouse at 0.01 to 0.5 mg/kg assessed as change in ALT level; format: organism-based; settings: in vivo; in short: as §6
[24] = Lipophilicity, logP of the compound; format: physicochemical; settings: octanol/water
MRC5 [25] = assay: Antiinflammatory activity against IFN-gamma-stimulated human MRC5 cells assessed as reduction of IL-1beta mRNA level at 20 uM incubated for 3 hrs by RT-PCR analysis relative to control; format: functional; set-up: scale not given: the % may be the effect or the level left; in short: as §1
[26] = system: Mycobacterium tuberculosis; assay: Antitubercular activity against XDR Mycobacterium tuberculosis X59 incubated for 1 to 9 days by inverted microscopic analysis; format: functional; in short: as §2
[27] = Toxicity in mouse at 0.01 to 0.5 mg/kg assessed as change in AST level; format: organism-based; settings: in vivo; in short: as §6
[28] = Cytotoxicity against mouse NIH/3T3 cells assessed as cell survival rate at 158 uM after 24 hrs by MTT assay; format: cell-based, NIH3T3; settings: read-out: Survival; in short: as §3
[29] = Cytotoxicity against mouse NIH/3T3 cells assessed as cell survival rate at 316 uM after 24 hrs by MTT assay; format: cell-based, NIH3T3; settings: read-out: Survival; in short: as §3
MRC5 [30] = assay: Antiinflammatory activity against IFN-gamma-stimulated human MRC5 cells assessed as reduction of TNF-alpha production at 10 uM after 24 hrs by ELISA relative to control; format: functional; set-up: scale not given: the % may be the effect or the level left; in short: as §4
[31] = Cytotoxicity against mouse NIH/3T3 cells assessed as cell survival rate at 400 uM after 24 hrs by MTT assay; format: cell-based, NIH3T3; settings: read-out: Survival; in short: as §3
[32] = molecular target: Mitogen-activated protein kinase 8/9 (Homo sapiens) (UniProt P45983+P45984); assay: Downregulation of JNK1/2 phosphorylation in IFN-gamma-induced human MRC5 cells at 20 uM pretreated for 1 hr followed by IFN-gamma stimulation for 3 hrs by Western blot analysis; format: cell-based; in short: as §5
[33] = system: Mycobacterium tuberculosis; assay: Antitubercular activity against Mycobacterium tuberculosis H37Rv P887 at 158 uM incubated for 1 to 9 days by inverted microscopic analysis; format: functional; in short: as §2
[34] = Cytotoxicity against human MRC5 cells assessed as cell survival rate at 316 uM after 24 hrs by MTT assay; format: cell-based; settings: read-out: Survival; in short: as §3
[35] = system: Mycobacterium tuberculosis; assay: Antitubercular activity against XDR Mycobacterium tuberculosis X24 incubated for 1 to 9 days by inverted microscopic analysis; format: functional; in short: as §2
Mus musculus [36] = assay: Antiinflammatory activity against LPS-induced BALB/c mouse lung inflammation model assessed as lowering of IFN-gamma level at 0.01 to 0.5 mg/kg, ip administered for 1 hr followed by LPS stimulation for 12 hrs relative to vehicle-treated control; format: functional, organism-based; in short: as §8
MRC5 [37] = assay: Antiinflammatory activity against IFN-gamma-stimulated human MRC5 cells assessed as reduction of IL-12 production at 5 uM after 24 hrs by ELISA relative to control; format: functional; set-up: scale not given: the % may be the effect or the level left; in short: as §4
[38] = system: Mycobacterium tuberculosis; assay: Antitubercular activity against MDR Mycobacterium tuberculosis M22 incubated for 1 to 9 days by inverted microscopic analysis; format: functional; in short: as §2
[39] = Cytotoxicity against human HaCaT cells assessed as cell survival rate at 400 uM after 24 hrs by MTT assay; format: cell-based; settings: read-out: Survival; in short: as §3
[40] = molecular target: T1, MAP kinase p38 (Homo sapiens); assay: Downregulation of p38 phosphorylation in IFN-gamma-induced human MRC5 cells at 20 uM pretreated for 1 hr followed by IFN-gamma stimulation for 3 hrs by Western blot analysis; format: cell-based; in short: as §5
Mus musculus [41] = assay: Antiinflammatory activity against LPS-induced BALB/c mouse lung inflammation model assessed as lowering of IL-6 level at 0.01 to 0.5 mg/kg, ip administered for 1 hr followed by LPS stimulation for 12 hrs relative to vehicle-treated control; format: functional, organism-based; in short: as §8

Mitogen-activated protein kinase 8/9 (Homo sapiens), sequence (P45983 whole entry, looked up): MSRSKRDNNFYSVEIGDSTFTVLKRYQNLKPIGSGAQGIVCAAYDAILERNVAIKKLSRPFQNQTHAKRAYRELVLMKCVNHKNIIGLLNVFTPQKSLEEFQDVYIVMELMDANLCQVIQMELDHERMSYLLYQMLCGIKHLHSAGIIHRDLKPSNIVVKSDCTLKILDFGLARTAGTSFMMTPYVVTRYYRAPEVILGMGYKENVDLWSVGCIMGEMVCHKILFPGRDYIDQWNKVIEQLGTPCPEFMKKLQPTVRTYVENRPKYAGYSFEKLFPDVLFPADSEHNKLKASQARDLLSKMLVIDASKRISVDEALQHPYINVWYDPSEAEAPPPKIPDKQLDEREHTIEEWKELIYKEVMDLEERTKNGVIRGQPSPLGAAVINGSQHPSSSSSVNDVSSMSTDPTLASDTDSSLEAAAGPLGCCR
Mitogen-activated protein kinase 8/9 (Homo sapiens), sequence (P45984 whole entry, looked up): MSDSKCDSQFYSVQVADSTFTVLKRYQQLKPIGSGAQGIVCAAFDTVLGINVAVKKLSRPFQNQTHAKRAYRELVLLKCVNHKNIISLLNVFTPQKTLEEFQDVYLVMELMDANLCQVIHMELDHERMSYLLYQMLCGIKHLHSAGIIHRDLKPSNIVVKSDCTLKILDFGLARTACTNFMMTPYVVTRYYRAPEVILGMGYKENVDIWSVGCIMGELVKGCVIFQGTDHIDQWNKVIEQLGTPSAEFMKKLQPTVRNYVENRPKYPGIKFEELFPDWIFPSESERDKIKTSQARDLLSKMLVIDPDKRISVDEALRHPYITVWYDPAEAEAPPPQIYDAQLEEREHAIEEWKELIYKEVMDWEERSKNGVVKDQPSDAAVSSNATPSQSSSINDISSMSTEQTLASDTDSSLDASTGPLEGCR
Mitogen-activated protein kinase 3 (Homo sapiens), sequence (P27361 whole entry): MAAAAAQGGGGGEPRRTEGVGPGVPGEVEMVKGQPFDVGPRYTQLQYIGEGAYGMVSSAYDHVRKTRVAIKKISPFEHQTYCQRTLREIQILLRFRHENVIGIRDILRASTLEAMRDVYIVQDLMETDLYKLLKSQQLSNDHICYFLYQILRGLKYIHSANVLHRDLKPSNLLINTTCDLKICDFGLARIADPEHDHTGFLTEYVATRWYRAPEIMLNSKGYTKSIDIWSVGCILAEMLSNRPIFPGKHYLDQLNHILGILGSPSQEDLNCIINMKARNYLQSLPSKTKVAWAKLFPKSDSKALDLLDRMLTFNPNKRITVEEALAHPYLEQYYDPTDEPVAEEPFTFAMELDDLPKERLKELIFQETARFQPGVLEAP
Mitogen-activated protein kinase; ERK1/ERK2 (Homo sapiens), sequence (P27361 whole entry, looked up): as the sequence (P27361 whole entry) above
Mitogen-activated protein kinase; ERK1/ERK2 (Homo sapiens), sequence (P28482 whole entry, looked up): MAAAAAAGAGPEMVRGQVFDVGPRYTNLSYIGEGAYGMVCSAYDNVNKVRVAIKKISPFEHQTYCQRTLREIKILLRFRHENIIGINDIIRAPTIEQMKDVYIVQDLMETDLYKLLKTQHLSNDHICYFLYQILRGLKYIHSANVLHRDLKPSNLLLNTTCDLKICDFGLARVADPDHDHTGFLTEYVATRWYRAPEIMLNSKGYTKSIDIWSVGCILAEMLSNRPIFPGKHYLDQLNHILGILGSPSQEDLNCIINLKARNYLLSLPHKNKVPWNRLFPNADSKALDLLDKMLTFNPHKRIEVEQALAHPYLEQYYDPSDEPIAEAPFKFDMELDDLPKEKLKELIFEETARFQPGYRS

SMILES: COc1cc(-c2oc3cc(O)cc(O)c3c(=O)c2O)ccc1O [ISORHAMNETIN]
- Activity (MRC5 [1]): 56%
- Activity [2]: Non-Toxic
- MIC90 [3]: 158 µM (≈ 50 µg/mL)
- viability at 24 h, 158 µM [4]: 90%
- Activity [5]: Non-Toxic
- Activity (MRC5 [6]): 37.5%
- Activity (MRC5 [7]): 69%
- Activity (MRC5 [8]): 41%
- Activity [9]: Active
- Activity [10]: Non-Toxic
- Activity (MRC5 [11]): 50%
- viability at 24 h, 158 µM [12]: 54%
- Activity [13]: Non-Toxic
- viability at 24 h, 316 µM [14]: 71%
- K [15]: 7.6 ×10⁶ /M
- Activity (Mus musculus [16]): Active
- K [17]: 4.46 ×10⁶ /M
- MIC90 [18]: 316 µM (≈ 99.9 µg/mL)
- Activity [19]: Non-Toxic
- Activity (Mus musculus [20]): Active
- Activity [21]: Non-Toxic
- Activity (MRC5 [22]): 76%
- Activity [23]: Non-Toxic
- logP [24]: 1.86
- Activity (MRC5 [25]): 39%
- MIC90 [26]: 316 µM (≈ 99.9 µg/mL)
- Activity [27]: Non-Toxic
- viability at 24 h, 158 µM [28]: 78%
- viability at 24 h, 316 µM [29]: 63%
- Activity (MRC5 [30]): 43.75%
- viability at 24 h, 400 µM [31]: 58%
- Activity [32]: inactive
- inhibition at 158 µM [33]: 90%
- viability at 24 h, 316 µM [34]: 47%
- MIC90 [35]: 316 µM (≈ 99.9 µg/mL)
- Activity (Mus musculus [36]): Active
- Activity (MRC5 [37]): 45%
- MIC90 [38]: 316 µM (≈ 99.9 µg/mL)
- viability at 24 h, 400 µM [39]: 66%
- Activity [40]: Active
- Activity (Mus musculus [41]): Active
